# Compounds with a hit are over-represented: about 4.7% of the library has one in this group of screens.
# MC4R barr agon: MC4R agonists recruiting beta-arrestin, primary screen, cell-based, luminescence, agonist arm of biased-ligand search | Melanocortin receptor 4 (Homo sapiens), P32245 | U2OS MC4R beta-arrestin complementation; percent of melanotan II response, DMSO zero | activation, % at 8.9 µM | 360,000 tested, 0.98% active | AID 540308, 2011;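 active = activation above a per-plate cutoff, the mean activation of sample wells on that plate plus 3 SD, cut at about 8% in these data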
# AHR activator: AHR activators, primary screen, cell-based, luminescence, luciferase reporter, human | AHR-responsive luciferase reporter cells | 320,000 tested, 2.5% active | activation, % at 5 µM | Aryl hydrocarbon receptor (Homo sapiens), P35869 | AID 2796, 2010; in the data active = activation above about 47%
# m5-HT2A agonist: mouse Htr2a agonists via beta-arrestin recruitment, primary screen, cell-based, luminescence; CHO-K1 mHTR2A beta-arrestin complementation; percent of 30 µM serotonin response; activation, % at 7.6 µM; 360,000 tested, 0.66% active;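 active = activation above a run cutoff, the mean activation of all tested compounds plus 3 SD, cut at about 14% in these data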
# Target sequence (P35363 whole entry, looked up): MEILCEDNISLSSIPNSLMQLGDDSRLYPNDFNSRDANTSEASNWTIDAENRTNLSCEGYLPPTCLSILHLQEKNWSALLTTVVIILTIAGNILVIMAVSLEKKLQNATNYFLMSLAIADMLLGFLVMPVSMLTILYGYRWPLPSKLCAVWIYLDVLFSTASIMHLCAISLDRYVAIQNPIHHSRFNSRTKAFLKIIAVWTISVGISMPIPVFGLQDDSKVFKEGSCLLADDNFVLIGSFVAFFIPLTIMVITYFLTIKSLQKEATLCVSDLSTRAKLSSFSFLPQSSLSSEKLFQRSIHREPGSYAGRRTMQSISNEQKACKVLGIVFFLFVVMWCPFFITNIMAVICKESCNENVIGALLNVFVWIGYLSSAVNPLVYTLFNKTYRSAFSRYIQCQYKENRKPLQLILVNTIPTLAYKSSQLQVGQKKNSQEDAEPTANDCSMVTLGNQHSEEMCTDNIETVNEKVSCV
# FXN GAA850 act: FXN promoter activators, primary screen, cell-based, luciferase luminescence, HEK293 lucGAA850 | HEK293 lucGAA850 FXN promoter luciferase reporter, 24 h; percent of 10 µM SAHA response | activation, % at 6 µM | 360,000 tested, 0.56% active;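 active = activation above the average of all compounds screened plus 3 SD, cutoff fixed separately per campaign, cut at about 7.5% in these data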
# MC4R antagonist: MC4R antagonists of cAMP signaling, primary screen, cell-based, TR-FRET, antagonist arm of biased-ligand search. MC4R-expressing cells, MTII-stimulated cAMP, LANCE TR-FRET. inhibition, % at 6.5 µM. Melanocortin receptor 4 (Homo sapiens), P32245. 360,000 tested, 0.48% active;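 active = inhibition above its plate's cutoff, the mean of tested wells on that plate plus 3 SD, cut at about 29% in these data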
#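 system = U2OS cells with stable human MC4R expression | also added = Melanotan II challenge after compound preincubation | dosing = one concentration, 6.5 µM nominal | incubation = compound 30 min, challenge 1 h, detection 1 h | measured by = TR-FRET with Eu-cAMP and labeled anti-cAMP, 671 nm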
# GAA30 FXN cntr: GAA30 FXN promoter activators, confirmation, counter-screen for GAA850 frataxin promoter activator project, cell-based, luminescence, HEK293, lucGAA30, triplicate; shares compounds with FXN GAA850 act; HEK293 lucGAA30 FXN promoter luciferase, 24 h; DMSO = 0%, 5 µM ipriflavone = 100%; AID 588350, 2011; 1,900 tested, 66% active; activation, % at 6 µM;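 active = mean activation above the mean of solvent-only control wells plus 3 SD, cut at about 22% in these data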;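 note: counterscreen of GAA850 promoter hits where activity marks nonselective or luminescence artifacts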
# GAA850 confirm: FXN GAA850 promoter activators in reporter cells, confirmation, cell-based, luminescence, HEK293 lucGAA850, triplicate; AID 588351, 2011; shares compounds with FXN GAA850 act; 1,900 tested, 86% active; HEK293 lucGAA850 FXN promoter luciferase reporter, 24 h; 100% = activation by SAHA; activation, % at 6 µM;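 active = mean activation above a set limit taken from the primary screen, cut at about 8% in these data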
# Hits are given with their value; - = inactive; . = no result given.
SMILES,MC4R barr agon,AHR activator,m5-HT2A agonist,FXN GAA850 act,MC4R antagonist,GAA30 FXN cntr,GAA850 confirm
Cc1c(-c2nc(N)nc(Nc3ccccc3F)n2)oc2ccccc12,-,-,-,14,-,112,48
CCCCn1nnnc1C(c1cc2ccccc2o1)N1CCN(c2ccncc2)CC1 (stereo not drawn),.,.,-,.,.,.,.
CC[C@@]1(C(=O)OC)N[C@H](CN(C)C(=O)Nc2ccc(OC)cc2)[C@@H]2C(=O)N(Cc3ccccc3)C(=O)[C@@H]21,-,-,-,17,-,84,24
Cc1ccc(CNC(=O)CSc2nc3ccsc3c(=O)n2Cc2ccccn2)cc1,-,-,-,-,-,.,.
Cc1nc(-c2ccccn2)nc(N(C)c2ccccc2)c1Cl,-,-,-,-,-,.,.
CCOc1ccc(Nc2n[nH]c(=S)s2)cc1,-,-,-,9.8,-,116,32
CC(Oc1ccc2c(-c3ccccc3)cc(=O)oc2c1)C(=O)NCCCn1ccnc1 (stereo not drawn),-,-,-,8.7,-,-,-
Cc1c(CN(C)C)c2c(n1C)C(=O)c1ccc(Br)cc1-2,-,70.8,-,10.6,-,-,17.9
CCNC(=O)C1CCCN(C(=O)Cc2cccs2)CC1 (stereo not drawn),-,.,-,-,-,.,.
Oc1cccc(/C=N/N=C/c2cccc(O)c2O)c1O,-,-,-,8.9,-,37.2,17.8
COc1ccc(NC(=O)CN(Cc2ccco2)Cc2ccco2)cc1S(=O)(=O)N1CCCCC1,-,-,-,-,-,.,.
CCN(CC)S(=O)(=O)c1ccc(OC)nc1,-,-,-,11,-,-,-
C=C1c2cccc(O)c2C(=O)C2C(=O)[C@]3(O)C(=O)C(C(N)=O)C(=O)[C@@H](N(C)C)[C@@H]3[C@@H](O)[C@H]12 (stereo partly drawn),-,-,-,18,-,-,-
Cc1ccc(Cn2c(SCC(=O)NCc3ccco3)nc3ccsc3c2=O)cc1,-,-,-,8.8,-,31,17
CC1=C(c2ccc(C)cc2)S(=O)(=O)N(CC(=O)O)C1=O,-,-,-,-,-,.,.
OC12CCCCC1C(c1ccc3c(c1)OCO3)N(Cc1ccc(F)cc1)CC2 (stereo not drawn),-,-,-,14.8,-,-,11.8
Cc1cc(C(=O)Cn2ncc(Cl)c(Cl)c2=O)c(C)n1CC(F)(F)F,-,-,-,14,-,-,22
CC(Oc1ccccc1)C(=O)Nc1cccc(-c2nc3ccccc3[nH]2)c1 (stereo not drawn),-,-,-,-,-,.,.
CC(C)c1ccc(OCC(=O)N2CCCCCC2)c(Br)c1,-,-,-,7.8,-,86,29
COc1ccc(-n2c(C)cc(C(=O)CCl)c2C)cc1,-,-,-,8.0,-,-,31
CC(C)c1nc(SCC(=O)Nc2ccc(N(C)C)cc2)c2ccccc2n1,-,-,-,-,-,.,.
CN(C)/C=N/c1nc2nccc(-c3ccc(F)cc3)n2n1,-,-,-,-,-,.,.
Cn1cc(Br)c(C(=O)N/N=C/c2cccc(OC3CSC3)c2)n1,-,-,-,-,-,.,.
CN(C)CCNC(NC(=O)c1cccs1)C(Cl)(Cl)Cl (stereo not drawn),-,-,-,-,-,.,.
COCCNC(=O)Cn1c(=O)n(Cc2ccc(C(=O)NCc3ccco3)cc2)c(=O)c2ccccc21,-,-,-,-,-,.,.
